Reference: ChEMBL document CHEMBL4130346, “New quinoline-arylamidine hybrids: Synthesis, DNA/RNA binding and antitumor activity” (Eur J Med Chem, 2017)
In brackets after ≈: the same amount, converted by molar mass. Activity calls are given as the source filed them. No cut-off for these calls is given here.

What was measured:
[1] = Growth inhibition of MDCK1 cells after 72 hrs by MTT assay; set-up: species or system Canis lupus familiaris; conditions: dog
Summary of the method: (§1)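 Adherent cells (2x10^4 cells/cm3) attached overnight, then were exposed to compound for 72 h. Medium was replaced with 5 mg/cm3 MTT, formazan was dissolved in DMSO and absorbance read at 595 nm. Percent growth was taken relative to untreated control minus background. GI50 came from a variable-slope log-inhibitor fit, as mean ± SD of three independent experiments in triplicate.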

Raji = test: Growth inhibition of human Raji cells after 72 hrs by MTT assay; type: functional
Summary of the method: (§2)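 Leukemia cells (1x10^5 cells/cm3) were exposed to compound for 72 h, then MTT (5 mg/cm3) was added for 4 h. Formazan was dissolved with 10% SDS in 0.01 mol dm-3 HCl and absorbance read at 595 nm. Percent growth was taken versus untreated control minus background. GI50 came from a variable-slope fit, as mean ± SD of three independent experiments in triplicate.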

HeLa = test: Growth inhibition of human HeLa cells after 72 hrs by MTT assay; type: functional; summary of the method: as §1
Caco-2 = test: Growth inhibition of human Caco2 cells after 72 hrs by MTT assay; type: functional; conditions: Caco-2, 72 h; summary of the method: as §1
[2] = Chemical stability in aqueous solution after several weeks; type: physicochemical; conditions: buffer
Summary of the method: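 Aqueous compound solutions were monitored for several weeks by UV-Vis absorbance at 220-900 nm. Linearity with concentration was checked up to 3.5 × 10^-5 mol dm-3, and spectra were recorded at 25–90 °C with reproducibility checked on cooling to 25 °C.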

[3] = Solubility of the compound in DMSO; type: physicochemical
Calf thymus DNA [4] = test: Binding affinity to calf thymus DNA minor groove at 0.1, 0.3, 0.5, 0.7 compound to ds-polynucleotide ratio by CD-spectrophotometric method; type: nucleic-acid assay; conditions: Bos taurus
Summary of the method: (§3)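 Induced CD spectra were recorded in 1 cm quartz cuvettes in Na cacodylate buffer (I = 0.05 mol dm-3, pH 7.0) with ct-DNA or polyA-polyU. Compound was added at r = [compound]/[polynucleotide] = 0.1, 0.3, 0.5 and 0.7. The CD signal was followed as a function of r.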

K562 [5] = test: Growth inhibition of human K562 cells after 72 hrs by MTT assay; type: functional; conditions: K562, 72 h; summary of the method: as §2
Calf thymus DNA [6] = test: Binding affinity to calf thymus DNA assessed as change in melting temperature at 0.5 compound to ds-polynucleotide ratio by spectrophotometric method; type: nucleic-acid assay; conditions: Bos taurus
Summary of the method: (§4)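 Thermal melting of ct-DNA (sonicated, filtered) or polyA-polyU in Na cacodylate buffer, I = 0.05 mol dm-3, pH 7.0, at given r = [compound]/[polynucleotide]; polynucleotide as phosphate concentration. Tm from maximum of first derivative, checked by tangent method. ΔTm = Tm(complex) − Tm(free nucleic acid), average of at least two measurements, error ±0.5 °C.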

[7] = Binding affinity to polyA-polyU (unknown origin) by UV-vis spectrophotometric method
Summary of the method: (§5)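 UV-Vis titration at room temperature in Na cacodylate buffer (I = 0.05 mol dm-3, pH 7.0). Portions of ct-DNA or polyA-polyU were added to a fixed compound concentration until saturation, with dilution correction. Polynucleotide was measured as phosphate. Ks and n were obtained by Scatchard analysis, together with the hypochromic change at the absorption maximum.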

[8] = Binding affinity to polyA-polyU (unknown origin) major groove at 0.1, 0.3, 0.5, 0.7 compound to ds-polynucleotide ratio by CD-spectrophotometric method; summary of the method: as §3
K562 [9] = test: Cell cycle arrest in human K562 cells assessed as decrease in cell levels at G2-M phase at 10^-5 mol/dm'3 after 24 hrs by propidium iodide staining-based flow cytometric method; type: functional
K562 [10] = test: Cell cycle arrest in human K562 cells assessed as decrease in cell levels at S phase at 10^-5 mol/dm'3 after 24 hrs by propidium iodide staining-based flow cytometric method; type: functional
Calf thymus DNA [11] = test: Binding affinity to calf thymus DNA assessed as change in melting temperature at 0.3 compound to ds-polynucleotide ratio by spectrophotometric method; type: nucleic-acid assay; conditions: Bos taurus; summary of the method: as §4
Calf thymus DNA [12] = test: Binding affinity to calf thymus DNA by UV-vis spectrophotometric method; type: nucleic-acid assay; conditions: Bos taurus; summary of the method: as §5
Calf thymus DNA [13] = test: Disruption of calf thymus DNA helix at 0.1, 0.3, 0.5, 0.7 compound to ds-polynucleotide ratio by CD-spectrophotometric method; type: nucleic-acid assay; conditions: Bos taurus; summary of the method: as §3
Calf thymus DNA [14] = test: Binding affinity to calf thymus DNA assessed as hypochromic effect by UV-vis spectrophotometric method; type: nucleic-acid assay; conditions: Bos taurus; summary of the method: as §5
[15] = Binding affinity to polyA-polyU (unknown origin) assessed as change in melting temperature at 0.3 compound to ds-polynucleotide ratio by spectrophotometric method; summary of the method: as §4
[16] = Solubility of the compound in water; type: physicochemical
Calf thymus DNA [17] = test: Binding affinity to calf thymus DNA assessed as change in melting temperature at 0.1 compound to ds-polynucleotide ratio by spectrophotometric method; type: nucleic-acid assay; conditions: Bos taurus; summary of the method: as §4
K562 [18] = test: Cell cycle arrest in human K562 cells assessed as accumulation at sub-G0 phase at 10^-5 mol/dm'3 after 24 hrs by propidium iodide staining-based flow cytometric method; type: functional
[19] = Binding affinity to polyA-polyU (unknown origin) assessed as change in melting temperature at 0.1 compound to ds-polynucleotide ratio by spectrophotometric method; summary of the method: as §4
[20] = Binding affinity to polyA-polyU (unknown origin) assessed as hypochromic effect by UV-vis spectrophotometric method; summary of the method: as §5
K562 [21] = test: Cell cycle arrest in human K562 cells assessed as accumulation at G0-G1 phase at 10^-5 mol/dm'3 after 24 hrs by propidium iodide staining-based flow cytometric method; type: functional
[22] = Binding affinity to polyA-polyU (unknown origin) assessed as change in melting temperature at 0.5 compound to ds-polynucleotide ratio by spectrophotometric method; summary of the method: as §4
[23] = Induction of polyA-polyU (unknown origin) intercalation at 0.1, 0.3, 0.5, 0.7 compound to ds-polynucleotide ratio by CD-spectrophotometric method; summary of the method: as §3

| SMILES | GI50 at 72 h [1] [µM] | GI50 (Raji) [µM] | GI50 (HeLa) [µM] | GI50 (Caco-2) [µM] | Stability [2] | solubility [3] [µM] | Activity (Calf thymus DNA [4]) | GI50 (K562 [5]) [µM] | ΔTm (Calf thymus DNA [6]) [°C] | log Ks [7] | Activity (K562 [9]) | Activity (K562 [10]) | ΔTm (Calf thymus DNA [11]) [°C] | Activity (Calf thymus DNA [14]) [%] | ΔTm [15] [°C] | solubility [16] [µM] | ΔTm (Calf thymus DNA [17]) [°C] | ΔTm [19] [°C] | Activity [20] | ΔTm [22] [°C] | further results |
| --- | --- | --- | --- | --- | --- | --- | --- | --- | --- | --- | --- | --- | --- | --- | --- | --- | --- | --- | --- | --- | --- |
| N#Cc1ccc2nc(-c3ccc(Oc4ccnc5cc(Cl)ccc45)cc3)[nH]c2c1 | 93.1 | > 100 | > 100 | > 100 | Stable | 1000 (≈ 397 µg/mL) | Active | > 100 | – | – | – | – | – | – | – | – | – | – | – | – | – |
| CC(C)CNC(=N)c1ccc2nc(-c3ccc(OCCNc4ccnc5cc(Cl)ccc45)cc3)[nH]c2c1.Cl.Cl.Cl | 94.1 | 28.5 | > 100 | > 100 | Stable | – | Active | 15.1 | 8.67 | 7.02 | Active | Active | 8.15 | 32.2 | 0.75 | 1000 | 4.31 | 1.24 | 26% | – | Activity [8]: Active; log Ks (Calf thymus DNA [12]): 6.51; Activity (Calf thymus DNA [13]): Active; Activity (K562 [18]): Active |
| N#Cc1ccc(Oc2ccnc3cc(Cl)ccc23)cc1 | 88.5 | 91.4 | > 100 | > 100 | Stable | 1000 (≈ 281 µg/mL) | – | 86.7 | – | – | – | – | – | – | – | – | – | – | – | – | – |
| N#Cc1ccc2nc(-c3ccc(OCCNc4ccnc5cc(Cl)ccc45)cc3)[nH]c2c1 | 22.1 | 5.2 | 56.6 | 28.3 | Stable | 1000 (≈ 440 µg/mL) | Active | 7.8 | 2.6 | – | – | – | 2.58 | – | – | – | 3.96 | – | – | – | Activity (Calf thymus DNA [13]): Active |
| N#Cc1ccc(OCCNc2ccnc3cc(Cl)ccc23)cc1 | > 100 | 6.2 | 84.4 | 95.3 | Stable | 1000 (≈ 324 µg/mL) | – | 7.2 | – | inactive | Active | Active | – | 26.2 | – | – | – | – | inactive | – | Activity (K562 [21]): Active |
| Cl.Cl.Cl.N=C(NC1CCCC1)c1ccc2nc(-c3ccc(OCCNc4ccnc5cc(Cl)ccc45)cc3)[nH]c2c1 | 99.2 | 17.1 | > 100 | > 100 | Stable | – | Active | 11.4 | 7.8 | 6.81 | – | Active | 7.8 | 24.4 | 1.14 | 1000 | 3.71 | 3.02 | 49.7% | 4.67 to 35.4 | Activity [8]: Active; log Ks (Calf thymus DNA [12]): 6.29; Activity (Calf thymus DNA [13]): Active |
| Cl.Cl.Cl.N=C(NC1CCCC1)c1ccc(Oc2ccnc3cc(Cl)ccc23)cc1 | 35 | 19.7 | 48.6 | 13.5 | Stable | – | – | 18.8 | 1.51 | – | Active | Active | 1.43 | – | 0.65 | 1000 | 1.35 | 0.64 | – | 0.28 | Activity (K562 [21]): Active |
| Cl.Cl.Cl.Clc1ccc2c(NCCOc3ccc(-c4nc5ccc(C6=NCCN6)cc5[nH]4)cc3)ccnc2c1 | > 100 | 27.5 | > 100 | 117 | Stable | – | Active | 8.6 | – | 6.71 | – | Active | – | 21.6 to 26 | 5.16 | 1000 | 5.75 | 4.62 | 37.7% | 8.86 to 33.5 | Activity [8]: Active; Activity (Calf thymus DNA [13]): Active; Activity (K562 [18]): Active |
| CC(C)CNC(=N)c1ccc(Oc2ccnc3cc(Cl)ccc23)cc1.Cl.Cl.Cl | 30.3 | 25.5 | 52.3 | 71.9 | Stable | – | – | 16.9 | 1.85 | – | Active | Active | 1.97 | – | -0.8 | 1000 | 1.91 | -0.71 | – | -0.44 | Activity (K562 [21]): Active |
| CC(C)NC(=N)c1ccc2nc(-c3ccc(Oc4ccnc5cc(Cl)ccc45)cc3)[nH]c2c1.Cl.Cl.Cl | 61.8 | 48.2 | 51.3 | 53.3 | Stable | – | Active | 69 | 2.24 | 5.36 | – | – | 1.75 | 60 | 1.32 | 1000 | 1.07 | -0.44 | 26.8% | 0.43 | log Ks (Calf thymus DNA [12]): 7.87; Activity [23]: Active |
